{"source": "ChEMBL document CHEMBL3784969", "about": "“Pharmacokinetics of flutamide in patients with renal insufficiency” (Br J Clin Pharmacol, 1999)", "key": {"[1]": {"experiment": "Tmax in patient (6 patients) with renal insufficiency at 250 mg, po administered as single dose by gas chromatography", "type": "ADME, organism-based", "settings": "human, in vivo", "outline": "(§1)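 Males grouped by 24 h CLcr normalised to body surface area (>80, 50–80, 30–49, 5–29 ml min−1 1.73 m−2), fasted 10 h pre-dose and 4 h post-dose, given a single oral 250 mg flutamide dose. Plasma sampled 0–96 h; urine collected in blocks to 96 h. Flutamide and hydroxyflutamide measured by GC with electron-capture detection. Renal CL = Ae(0,96 h)/AUC(0,96 h); t1/2 = 0.693/λz.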"}, "Homo sapiens [2]": {"tested_on": "Homo sapiens", "experiment": "AUC (0 to 96 hrs) in patient (3 patients) with renal insufficiency at 250 mg, po assessed as hydroxy flutamide administered as single dose by gas chromatography", "type": "ADME, organism-based", "set-up": "dose 250 mg, time < 96 hr, route oral", "settings": "in vivo"}, "Homo sapiens [3]": {"tested_on": "Homo sapiens", "experiment": "AUC in patient with renal insufficiency at 250 mg, po administered first dose followed by 14 days wash out period and administered second dose 4 hrs prior to hemodialysis measured during hemodialysis treatment by gas chromatography", "type": "ADME, organism-based", "settings": "in vivo", "outline": "(§2)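 Group V haemodialysis males (CLcr <5 ml min−1 1.73 m−2). Single oral 250 mg flutamide (two 125 mg capsules) right after HD; after 14-day washout, same dose 4 h before HD lasting 2–4 h. Venous samples to 48 h, arterial/venous during HD, dialysate in hourly blocks. GC with 63Ni electron-capture detection. CL(HD) = dialysate Ae(HD)/arterial AUC(HD); renal CL = Ae(0,48)/AUC(0,48 h).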"}, "[4]": {"experiment": "Tmax in patient (6 patients) with renal insufficiency at 250 mg, po administered as single dose 4 hrs prior to hemodialysis treatment measured at starting time of dialysis and post dialysis treatment by gas chromatography", "type": "ADME, organism-based", "settings": "human, in vivo", "outline": "as §2"}, "Homo sapiens [5]": {"tested_on": "Homo sapiens", "experiment": "AUC (0 to infinity) in patient (3 patients) with renal insufficiency at 250 mg, po assessed as hydroxy flutamide administered as single dose by gas chromatography", "type": "ADME, organism-based", "set-up": "dose 250 mg, time infinity, route oral", "settings": "in vivo"}, "Homo sapiens [6]": {"tested_on": "Homo sapiens", "experiment": "AUC (0 to infinity) in patient (6 patients) with renal insufficiency assessed as hydroxy flutamide at 250 mg, po administered as single dose 4 hrs prior to hemodialysis treatment measured at starting time of dialysis and post dialysis treatment by gas chromatography", "type": "ADME, organism-based", "set-up": "dose 250 mg, time infinity, route oral", "settings": "in vivo"}, "[7]": {"experiment": "Cmax in patient (4 patients) with renal insufficiency at 250 mg, po administered as single dose by gas chromatography", "type": "ADME, organism-based", "set-up": "dose 250 mg, route oral", "settings": "human, in vivo"}, "[8]": {"experiment": "Drug excretion in urine of patient (7 patients) with renal insufficiency at 250 mg, po administered as single dose by gas chromatography", "type": "ADME, organism-based", "settings": "human, in vivo", "outline": "as §1"}, "Homo sapiens [9]": {"tested_on": "Homo sapiens", "experiment": "Renal clearance in patient (7 patients) with renal insufficiency assessed as hydroxy flutamide at 250 mg, po administered as single dose by gas chromatography", "type": "ADME, organism-based, Kidney", "settings": "in vivo", "outline": "as §1"}, "[10]": {"experiment": "Drug excretion in urine of patient (3 patients) with renal insufficiency assessed as hydroxy flutamide at 250 mg, po administered as single dose by gas chromatography", "type": "ADME, organism-based", "settings": "human, in vivo", "outline": "as §1"}, "Homo sapiens [11]": {"tested_on": "Homo sapiens", "experiment": "Tmax in patient (4 patients) with renal insufficiency assessed as hydroxy flutamide at 250 mg, po administered as single dose by gas chromatography", "type": "ADME, organism-based", "settings": "in vivo", "outline": "as §1"}, "Homo sapiens [12]": {"tested_on": "Homo sapiens", "experiment": "Terminal half life in patient (6 patients) with renal insufficiency assessed as hydroxy flutamide at 250 mg, po administered as single dose by gas chromatography", "type": "ADME, organism-based", "settings": "in vivo", "outline": "as §1"}, "[13]": {"experiment": "AUC (0 to 24 hrs) in patient (6 patients) with renal insufficiency at 250 mg, po administered as single dose 4 hrs prior to hemodialysis treatment measured at starting time of dialysis and post dialysis treatment by gas chromatography", "type": "ADME, organism-based", "set-up": "time < 24 hr, dose 250 mg, route oral", "settings": "human, in vivo"}, "Homo sapiens [14]": {"tested_on": "Homo sapiens", "experiment": "AUC (0 to 24 hrs) in patient (6 patients) with renal insufficiency assessed as hydroxy flutamide at 250 mg, po administered as single dose 4 hrs prior to hemodialysis treatment measured at starting time of dialysis and post dialysis treatment by gas chromatography", "type": "ADME, organism-based", "set-up": "time < 24 hr, dose 250 mg, route oral", "settings": "in vivo"}, "Homo sapiens [15]": {"tested_on": "Homo sapiens", "experiment": "AUC (0 to 24 hrs) in patient (6 patients) with renal insufficiency assessed as hydroxy flutamide at 250 mg, po administered as single dose by gas chromatography", "type": "ADME, organism-based", "set-up": "time < 24 hr, dose 250 mg, route oral", "settings": "in vivo"}, "Homo sapiens [16]": {"tested_on": "Homo sapiens", "experiment": "Toxicity in patient with renal insufficiency assessed as dizziness at 250 mg, po administered as single dose", "type": "organism-based", "settings": "in vivo", "outline": "(§3)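 26 male subjects in groups by 24 h creatinine clearance (normalized to body surface area): >80, 50–80, 30–49, 5–29, <5 ml min−1 1.73 m−2 on haemodialysis. Given as two 125 mg capsules after a 10 h fast, continued 4 h post-dose. Prescription drugs withheld for the same period. Subjects confined 12 h pre-dose to 48 h post-dose, with adverse events compared across renal-function groups.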"}, "[17]": {"experiment": "Drug excretion in urine of patient (3 patients) with renal insufficiency at 250 mg, po administered as single dose by gas chromatography", "type": "ADME, organism-based", "settings": "human, in vivo", "outline": "as §1"}, "[18]": {"experiment": "Half life in patient with renal insufficiency at 250 mg, po administered first dose followed by 14 days wash out period and administered second dose 4 hrs prior to hemodialysis day measured during hemodialysis treatment by gas chromatography", "type": "ADME, organism-based", "settings": "human, in vivo", "outline": "as §2"}, "[19]": {"experiment": "Tmax in patient (7 patients) with renal insufficiency at 250 mg, po administered as single dose by gas chromatography", "type": "ADME, organism-based", "settings": "human, in vivo", "outline": "as §1"}, "Homo sapiens [20]": {"tested_on": "Homo sapiens", "experiment": "Final time point in terminal phase in patient (6 patients) with renal insufficiency at 250 mg, po administered as single dose 4 hrs prior to hemodialysis treatment measured at starting time of dialysis and post dialysis treatment by gas chromatography", "type": "ADME, organism-based", "settings": "in vivo", "outline": "as §2"}, "[21]": {"experiment": "Renal clearance in patient (7 patients) with renal insufficiency at 250 mg, po administered as single dose by gas chromatography", "type": "ADME, organism-based, Kidney", "settings": "human, in vivo", "outline": "as §1"}, "[22]": {"experiment": "Drug excretion in urine of patient (6 patients) with renal insufficiency assessed as hydroxy flutamide at 250 mg, po administered as single dose 4 hrs prior to hemodialysis treatment measured at starting time of dialysis and post dialysis treatment by gas chromatography", "type": "ADME, organism-based", "settings": "human, in vivo", "outline": "as §2"}, "Homo sapiens [23]": {"tested_on": "Homo sapiens", "experiment": "AUC (0 to 24 hrs) in patient (3 patients) with renal insufficiency assessed as hydroxy flutamide at 250 mg, po administered as single dose by gas chromatography", "type": "ADME, organism-based", "set-up": "dose 250 mg, time < 24 hr, route oral", "settings": "in vivo"}, "Homo sapiens [24]": {"tested_on": "Homo sapiens", "experiment": "AUC (0 to 24 hrs) in patient (4 patients) with renal insufficiency assessed as hydroxy flutamide at 250 mg, po administered as single dose by gas chromatography", "type": "ADME, organism-based", "set-up": "dose 250 mg, time < 24 hr, route oral", "settings": "in vivo"}, "[25]": {"experiment": "Drug excretion in urine of patient (6 patients) with renal insufficiency assessed as hydroxy flutamide at 250 mg, po administered as single dose by gas chromatography", "type": "ADME, organism-based", "settings": "human, in vivo", "outline": "as §1"}, "[26]": {"experiment": "AUC (0 to 96 hrs) in patient (6 patients) with renal insufficiency at 250 mg, po administered as single dose by gas chromatography", "type": "ADME, organism-based", "set-up": "dose 250 mg, time < 96 hr, route oral", "settings": "human, in vivo"}, "Homo sapiens [27]": {"tested_on": "Homo sapiens", "experiment": "Clearance in patient with renal insufficiency at 250 mg, po administered first dose followed by 14 days wash out period and administered second dose 4 hrs prior to hemodialysis measured during hemodialysis treatment by gas chromatography", "type": "ADME, organism-based", "settings": "in vivo", "outline": "as §2"}, "[28]": {"experiment": "Drug excretion in urine of patient (4 patients) with renal insufficiency assessed as hydroxy flutamide at 250 mg, po administered as single dose by gas chromatography", "type": "ADME, organism-based", "settings": "human, in vivo", "outline": "as §1"}, "Homo sapiens [29]": {"tested_on": "Homo sapiens", "experiment": "AUC (0 to 96 hrs) in patient (7 patients) with renal insufficiency at 250 mg, po assessed as hydroxy flutamide administered as single dose by gas chromatography", "type": "ADME, organism-based", "set-up": "time < 96 hr, dose 250 mg, route oral", "settings": "in vivo"}, "Homo sapiens [30]": {"tested_on": "Homo sapiens", "experiment": "Toxicity in patient with renal insufficiency assessed as headache at 250 mg, po administered as single dose", "type": "organism-based", "settings": "in vivo", "outline": "as §3"}, "Homo sapiens [31]": {"tested_on": "Homo sapiens", "experiment": "Cmax in patient (6 patients) with renal insufficiency assessed as hydroxy flutamide at 250 mg, po administered as single dose by gas chromatography", "type": "ADME, organism-based", "set-up": "dose 250 mg, route oral", "settings": "in vivo"}}}
{"smiles": "CC(C)C(=O)Nc1ccc([N+](=O)[O-])c(C(F)(F)F)c1", "note": "[FLUTAMIDE]", "values": [{"measurement": "Tmax", "setting": "[1]", "value": 1.4, "unit": "h"}, {"measurement": "AUC", "setting": "Homo sapiens [2]", "value": 6907, "unit": "ng·h/mL"}, {"measurement": "AUC", "setting": "Homo sapiens [3]", "value": 907.6, "unit": "ng·h/mL"}, {"measurement": "Tmax", "setting": "[4]", "value": 1, "unit": "h"}, {"measurement": "AUC", "setting": "Homo sapiens [5]", "value": 6907, "unit": "ng·h/mL"}, {"measurement": "AUC", "setting": "Homo sapiens [6]", "value": 5963, "unit": "ng·h/mL"}, {"measurement": "Cmax", "setting": "[7]", "value": 44, "unit": "ng/mL"}, {"measurement": "Drug excretion", "setting": "[8]", "value": 39, "unit": "µg"}, {"measurement": "CL", "setting": "Homo sapiens [9]", "value": 0.3, "unit": "mL/min"}, {"measurement": "Drug excretion", "setting": "[10]", "value": 132, "unit": "µg"}, {"measurement": "Tmax", "setting": "Homo sapiens [11]", "value": 3, "unit": "h"}, {"measurement": "beta t1/2", "setting": "Homo sapiens [12]", "value": 7.3, "unit": "h"}, {"measurement": "AUC(0-t) at 24 h", "setting": "[13]", "value": 217, "unit": "ng·h/mL"}, {"measurement": "AUC", "setting": "Homo sapiens [14]", "value": 5434, "unit": "ng·h/mL"}, {"measurement": "AUC", "setting": "Homo sapiens [15]", "value": 5132, "unit": "ng·h/mL"}, {"measurement": "Activity", "setting": "Homo sapiens [16]", "value": 15, "unit": "%"}, {"measurement": "Drug excretion", "setting": "[17]", "value": 14, "unit": "µg"}, {"measurement": "half-life", "setting": "[18]", "value": 4.3, "unit": "h"}, {"measurement": "Tmax", "setting": "[19]", "value": 1.7, "unit": "h"}, {"measurement": "Time", "setting": "Homo sapiens [20]", "value": 7, "unit": "h"}, {"measurement": "CL renal", "setting": "[21]", "value": 22.8, "unit": "mL/min"}, {"measurement": "Drug excretion", "setting": "[22]", "value": 5, "unit": "µg"}, {"measurement": "AUC", "setting": "Homo sapiens [23]", "value": 6166, "unit": "ng·h/mL"}, {"measurement": "AUC", "setting": "Homo sapiens [24]", "value": 5821, "unit": "ng·h/mL"}, {"measurement": "Drug excretion", "setting": "[25]", "value": 118.3, "unit": "µg"}, {"measurement": "AUC(0-t) at 96 h", "setting": "[26]", "value": 96.4, "unit": "ng·h/mL"}, {"measurement": "CL", "setting": "Homo sapiens [27]", "value": 21.4, "unit": "mL/min"}, {"measurement": "Drug excretion", "setting": "[28]", "value": 92, "unit": "µg"}, {"measurement": "AUC", "setting": "Homo sapiens [29]", "value": 4993, "unit": "ng·h/mL"}, {"measurement": "Activity", "setting": "Homo sapiens [30]", "value": 12, "unit": "%"}, {"measurement": "Cmax", "setting": "Homo sapiens [31]", "value": 1070, "unit": "ng/mL"}]}
